The full list was thinned out, with hits kept by preference.
E-selectin induc = E-selectin induction on HUVECs; HUVEC E-selectin immunofluorescence imaging; normalized: neutral wells 0, TNF-alpha wells 100; activation, % at 7.58 µM; hit rate 0.37% among 260,000; AID 686992;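 active = mean E-selectin-positive cell signal at least 10% of the positive control, reached in at least 60% of replicates, without over 20% cell loss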
Target sequence (P16581 whole entry, looked up): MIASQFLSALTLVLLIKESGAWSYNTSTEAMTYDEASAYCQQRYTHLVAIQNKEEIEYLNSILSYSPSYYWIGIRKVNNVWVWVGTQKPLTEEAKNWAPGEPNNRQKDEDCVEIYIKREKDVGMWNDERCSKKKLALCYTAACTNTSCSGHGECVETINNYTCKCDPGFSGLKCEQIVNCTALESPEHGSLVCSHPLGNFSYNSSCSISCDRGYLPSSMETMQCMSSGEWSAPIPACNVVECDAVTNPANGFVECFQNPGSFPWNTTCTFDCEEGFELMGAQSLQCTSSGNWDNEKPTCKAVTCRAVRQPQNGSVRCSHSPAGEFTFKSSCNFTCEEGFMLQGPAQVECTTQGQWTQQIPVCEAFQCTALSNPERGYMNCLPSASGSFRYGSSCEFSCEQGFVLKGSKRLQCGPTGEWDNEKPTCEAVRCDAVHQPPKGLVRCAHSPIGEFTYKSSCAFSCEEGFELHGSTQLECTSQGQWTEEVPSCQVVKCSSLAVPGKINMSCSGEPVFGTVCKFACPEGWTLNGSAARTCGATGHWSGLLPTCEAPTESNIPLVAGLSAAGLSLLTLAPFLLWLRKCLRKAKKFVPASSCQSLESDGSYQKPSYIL
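System: HUVEC, human umbilical vein endothelial cells; quantity: 3,000 cells/well; buffer or medium: EGM-2 medium, gelatin-coated wells; dosing: single-point compound dose; detection: immunofluorescence imaging; evaluation: % PE-positive cells; benchmarks: TNF-alpha, DMSO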
* = called active by the depositor; ! = a repeat was not active.

SMILES	E-selectin induc
O=c1[nH]c2ccccc2cc1CN(c1ccccc1)S(=O)(=O)c1ccccc1	-0.4
O=C1Nc2ccccc2C1C(C[N+](=O)[O-])c1ccccn1 (configuration not stated)	0.2
CC(C)NC(=O)Nc1ccc2c(c1)CC(=O)N([C@H](C)CO)C[C@@H](C)[C@@H](CN(C)Cc1ccc(Cl)c(Cl)c1)O2	47.0*
Cc1ccccc1NS(=O)(=O)c1ccc(S(=O)(=O)N2CCCC2)cc1	0.1
Cc1ccc(C(C(=O)NCC2CCCO2)N(C(=O)c2snc(C(N)=O)c2N)c2ccc(F)cc2)o1 (configuration not stated)	1.8
CC(=O)N1[C@@H]2CN(S(=O)(=O)c3ccccc3)c3ccccc3[C@@H]2[C@@H]1CO	0.0
C[C@H]1CN([C@@H](C)CO)C(=O)c2cc(C#CC3CCCC3)cnc2O[C@@H]1CN(C)C(=O)C1CC1	-0.5
CCN(CC)c1ccc2nc3ccc(N)cc3[n+](-c3ccccc3)c2c1	91.8*
O=C(N=Nc1c(O)[nH]c2ccccc12)Nc1ccccc1	-0.1
COc1ccc(S(=O)(=O)N(C)C[C@H]2Oc3c(NC(=O)Nc4c(C)noc4C)cccc3C(=O)N([C@@H](C)CO)C[C@H]2C)cc1	174.5*!
CNC[C@H]1Oc2ncc(-c3cccc(F)c3)cc2C(=O)N([C@@H](C)CO)C[C@H]1C	0.6
Cc1ccc(S(=O)(=O)N[C@@H]2CC[C@@H](CCn3cc(C4(O)CCCC4)nn3)O[C@@H]2CO)cc1	-0.4
C[C@H](NC(=O)C[C@@H]1CC[C@@H]2[C@@H](COc3ccc(NS(=O)(=O)c4ccc(Cl)cc4)cc3C(=O)N2C)O1)c1ccccc1	-0.2
C[C@@H]1CN([C@@H](C)CO)C(=O)Cc2cc(NC(=O)CCC(F)(F)F)ccc2O[C@H]1CN(C)C(=O)Nc1ccc(F)cc1	8.4
C[C@@H]1CN([C@H](C)CO)C(=O)c2cccc(NC(=O)Nc3ccccc3)c2O[C@@H]1CN(C)S(=O)(=O)c1ccccc1	255.2*
O=C(CCN1C(=O)/C(=C/c2cccs2)SC1=S)Nc1ccc(O)cc1	11.3
CO[C@H]1CN(C)C(=O)c2ccc(NC(=O)Nc3ccc(Cl)cc3)cc2OC[C@@H](C)N(C(=O)Nc2c(C)noc2C)C[C@H]1C	0.6
COc1ccc(S(=O)(=O)Nc2ccc3c(c2)CC(=O)N([C@H](C)CO)C[C@H](C)[C@H](CN(C)C(=O)Nc2ccc(F)cc2)O3)cc1	-6.2
CC(C)(C)[S@](=O)N1Cc2cc(C(=O)O)nc(-c3cccc(-c4cccc(F)c4)c3)c2[C@@H]1CCO	-0.2
COc1cccc(C2CCCCN(C)C2=O)c1 (configuration not stated)	-0.4
CN(CC(=O)NCCCc1ccccc1)Cc1ccc(Br)cc1	0.2
N#C/C(=N\Nc1ccc(Cl)cc1)C(N)=S	72.1*
Cc1noc(C)c1S(=O)(=O)Nc1ccc2c(c1)C(=O)N([C@@H](C)CO)C[C@@H](C)[C@@H](CN(C)C(=O)Nc1cccc3ccccc13)O2	-0.9
COc1ccc2[nH]c(=O)c(CN(c3ccccc3OC)S(=O)(=O)c3ccccc3)cc2c1	0.1
C[C@H]1CN([C@@H](C)CO)C(=O)Cc2cc(NC(=O)Nc3ccc(F)cc3)ccc2O[C@H]1CN(C)S(=O)(=O)c1ccc(Cl)cc1	-14.1
SMILES	E-selectin induc
CC1CCC(NC(=O)CCN2C(=O)C3C4C=CC(C4)C3C2=O)CC1 (configuration not stated)	177.1*
Cc1ccc(S(=O)(=O)N(C)C[C@H]2Oc3ccc(NC(=O)Nc4c(C)noc4C)cc3C(=O)N([C@H](C)CO)C[C@H]2C)cc1	0.9
COc1ccc(CN(C)C[C@@H]2Oc3ccc(NC(=O)CCN4CCOCC4)cc3C(=O)N([C@@H](C)CO)C[C@H]2C)cc1	2.7
O=C(O)CN1C(=O)/C(=C\c2cc(Br)ccc2OCc2ccc(F)cc2)SC1=S	0.0
Cc1noc(C)c1NC(=O)N(C)C[C@H]1Oc2ccc(NC(=O)Cn3cnnn3)cc2C(=O)N([C@H](C)CO)C[C@H]1C	-6.6
COc1ccc(CCNS(=O)(=O)c2ccc3c(c2)NC(=O)CS3)cc1OC	114.2*
C[C@@H]1CN([C@H](C)CO)C(=O)Cc2cc(NC(=O)Nc3ccc(F)cc3)ccc2O[C@H]1CN(C)S(=O)(=O)c1cn(C)cn1	-12.2
C[C@@H]1CN([C@H](C)CO)C(=O)Cc2cc(NC(=O)C3CCCCC3)ccc2O[C@@H]1CN(C)C	-0.1
COc1ccc(S(=O)(=O)N(C)C[C@H]2Oc3ccc(NS(=O)(=O)c4c(C)noc4C)cc3C(=O)N([C@@H](C)CO)C[C@H]2C)cc1	403.8*
CO[C@H]1CN(C)C(=O)c2ccc(NC(=O)Nc3cc(F)ccc3F)cc2OC[C@H](C)NC[C@H]1C	0.0

Screens (PubChem)
